ChEMBL document CHEMBL1153436, “2-Pyridyl P1'-substituted symmetry-based human immunodeficiency virus protease inhibitors (A-792611 and A-790742) with potential for convenient dosing and reduced side effects” (J Med Chem, 2009)
≈ marks a conversion by molar mass, not a printed value.

Assays:
[1] = Cmax in dog at 5 mg/kg, po; format: ADME, organism-based, Canis lupus familiaris; design: dose 5 mg/kg, route oral; conditions: in vivo
Outline: (§1)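 Male and female beagle dogs (n = 3) given oral gavage doses formulated as 5 mg/mL solutions in 5% dextrose with 20% ethanol, 30% propylene glycol and methanesulfonic acid, alone or with RTV (2.5 or 5 mg/kg). Plasma was taken at 12 time points over 12 h, extracted with ethyl acetate/hexane and analysed by reversed-phase HPLC with internal standard. AUC in µg·h/mL; Cmax and C12h in µg/mL.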

[2] = Concentration of drug after 12 hrs in dog at 5 mg/kg, po coadministered with 5 mg/kg ritonavir; format: ADME, organism-based, Canis lupus familiaris; conditions: in vivo, read-out: Drug uptake; outline: as §1
[3] = AUC in dog at 5 mg/kg, po coadministered with 2.5 mg/kg ritonavir; format: ADME, organism-based, Canis lupus familiaris; conditions: plasma; outline: as §1
Cytochrome P450 2C9 = Cytochrome P450 2C9 (Homo sapiens, UniProt P11712); assay: Inhibition of CYP2C9 assessed as Tolbutamide hydroxylation; format: ADME
Sequence of Cytochrome P450 2C9 (P11712 whole entry): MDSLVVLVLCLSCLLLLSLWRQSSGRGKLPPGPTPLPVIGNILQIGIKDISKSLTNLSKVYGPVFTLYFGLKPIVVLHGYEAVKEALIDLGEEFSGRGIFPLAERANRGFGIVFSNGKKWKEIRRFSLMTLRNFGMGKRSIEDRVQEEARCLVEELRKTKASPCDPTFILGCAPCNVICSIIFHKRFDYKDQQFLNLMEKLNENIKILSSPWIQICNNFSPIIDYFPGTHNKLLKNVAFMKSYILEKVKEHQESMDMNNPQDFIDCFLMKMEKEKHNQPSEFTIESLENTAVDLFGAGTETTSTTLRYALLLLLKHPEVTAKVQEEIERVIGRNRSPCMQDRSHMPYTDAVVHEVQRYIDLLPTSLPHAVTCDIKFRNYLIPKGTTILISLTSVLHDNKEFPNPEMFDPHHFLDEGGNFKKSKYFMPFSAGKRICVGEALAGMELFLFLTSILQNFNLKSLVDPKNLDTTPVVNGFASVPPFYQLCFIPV
Outline: (§2)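 CYP inhibition in vitro, with probe reactions of phenacetin O-deethylation (CYP1A2), tolbutamide hydroxylation (CYP2C9), S-mephenytoin hydroxylation (CYP2C19) and dextromethorphan O-demethylation (CYP2D6). Reported as IC50 in µM.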

[4] = tested on: Human immunodeficiency virus 1; assay: Antiviral activity against HIV1 bearing protease gene with P25 mutation infected in human MT4 cells after 5 days by MTT assay; format: functional, organism-based; conditions: Human immunodeficiency virus 1, MT4, 120 h
[5] = tested on: Human immunodeficiency virus 1; assay: Antiviral activity against HIV1 bearing protease gene with B26 mutation infected in human MT4 cells after 5 days by MTT assay; format: functional, organism-based; conditions: Human immunodeficiency virus 1, MT4, 120 h
[6] = AUC in Sprague-Dawley rat at 5 mg/kg, po in presence of ritonavir; format: ADME, organism-based; design: dose 5 mg/kg, route oral; conditions: plasma
Outline: (§3)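 Male Sprague-Dawley-derived rats (n = 3) dosed iv or by oral gavage with 5 mg/mL solutions in 5% dextrose containing 20% ethanol, 30% propylene glycol and methanesulfonic acid equivalents. Plasma was sampled at 10 time points over 8 h, extracted into ethyl acetate/hexane and analysed by reversed-phase HPLC with internal standard. AUC in µg·h/mL.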

[7] = AUC in dog at 5 mg/kg, po coadministered with 5 mg/kg ritonavir; format: ADME, organism-based, Canis lupus familiaris; conditions: plasma; outline: as §1
[8] = Concentration of drug after 12 hrs in dog at 5 mg/kg, po coadministered with 2.5 mg/kg ritonavir; format: ADME, organism-based, Canis lupus familiaris; conditions: in vivo, read-out: Drug uptake; outline: as §1
Cytochrome P450 1A2 = biological target: T1, Cytochrome P450 1A2 (Homo sapiens, UniProt P05177); assay: Inhibition of CYP1A2 assessed as phenacetin O-deethylation; format: ADME; outline: as §2
T1 sequence (P05177 whole entry): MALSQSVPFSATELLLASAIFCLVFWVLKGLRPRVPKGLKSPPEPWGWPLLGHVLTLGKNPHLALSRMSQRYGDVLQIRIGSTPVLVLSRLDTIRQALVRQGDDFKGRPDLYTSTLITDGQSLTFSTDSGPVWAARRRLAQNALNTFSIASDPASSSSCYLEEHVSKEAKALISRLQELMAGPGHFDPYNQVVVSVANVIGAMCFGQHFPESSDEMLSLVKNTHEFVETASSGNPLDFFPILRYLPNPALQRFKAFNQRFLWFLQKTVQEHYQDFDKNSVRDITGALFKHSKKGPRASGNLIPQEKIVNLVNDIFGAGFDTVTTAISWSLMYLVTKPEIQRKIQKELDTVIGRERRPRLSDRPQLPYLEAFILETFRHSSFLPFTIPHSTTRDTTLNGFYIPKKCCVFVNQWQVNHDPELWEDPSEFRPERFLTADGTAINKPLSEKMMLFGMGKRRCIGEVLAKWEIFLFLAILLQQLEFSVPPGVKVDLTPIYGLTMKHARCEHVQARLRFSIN

[9] = tested on: Human immunodeficiency virus 1; assay: Antiviral activity against wild-type HIV1 pNL4-3 infected in human MT4 cells after 5 days by MTT assay; format: functional, organism-based; conditions: Human immunodeficiency virus 1, MT4, 120 h
Cytochrome P450 3A4 = Cytochrome P450 3A4 (Homo sapiens, UniProt P08684); assay: Inhibition of CYP3A4 assessed as midazolam 1'- hydroxylation; format: ADME
Sequence of Cytochrome P450 3A4 (P08684 whole entry): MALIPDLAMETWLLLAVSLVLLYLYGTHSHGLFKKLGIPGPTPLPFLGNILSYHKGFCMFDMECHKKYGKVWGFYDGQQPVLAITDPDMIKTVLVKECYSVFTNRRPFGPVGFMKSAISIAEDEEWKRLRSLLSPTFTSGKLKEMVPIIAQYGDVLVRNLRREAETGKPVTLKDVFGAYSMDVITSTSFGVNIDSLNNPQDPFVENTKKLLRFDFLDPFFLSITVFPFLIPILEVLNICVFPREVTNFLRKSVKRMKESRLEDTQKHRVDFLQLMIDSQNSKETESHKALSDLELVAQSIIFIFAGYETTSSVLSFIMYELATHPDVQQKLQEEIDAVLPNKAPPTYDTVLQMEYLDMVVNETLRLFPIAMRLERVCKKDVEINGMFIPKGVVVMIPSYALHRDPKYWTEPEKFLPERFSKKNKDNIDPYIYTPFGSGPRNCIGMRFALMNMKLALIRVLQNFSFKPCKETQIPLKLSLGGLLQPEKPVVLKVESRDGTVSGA
Outline: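 CYP3A4 inhibition was measured as midazolam 1′-hydroxylation and expressed as Ki in nM.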

[10] = Clearance in Sprague-Dawley rat at 5 mg/kg, iv; format: ADME, organism-based; design: dose 5 mg/kg, route intravenous; conditions: in vivo; outline: as §3
[11] = Cmax in dog at 5 mg/kg, po coadministered with 5 mg/kg ritonavir; format: ADME, organism-based, Canis lupus familiaris; design: dose 5 mg/kg, route oral; conditions: in vivo; outline: as §1
[12] = AUC in Sprague-Dawley rat at 5 mg/kg, po; format: ADME, organism-based; design: dose 5 mg/kg, route oral; conditions: plasma; outline: as §3
[13] = Protein binding in human plasma by equilibrium dialysis; format: ADME, cell-free; conditions: read-out: PB (converted)
Outline: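 Percentage bound in human plasma, determined by equilibrium dialysis.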

[14] = Cmax in dog at 5 mg/kg, po coadministered with 2.5 mg/kg ritonavir; format: ADME, organism-based, Canis lupus familiaris; design: dose 5 mg/kg, route oral; conditions: in vivo; outline: as §1
Cathepsin D = Cathepsin D (Homo sapiens, UniProt P07339); assay: Inhibition of cathepsin D
Sequence of Cathepsin D (P07339 65-162 limits assumed): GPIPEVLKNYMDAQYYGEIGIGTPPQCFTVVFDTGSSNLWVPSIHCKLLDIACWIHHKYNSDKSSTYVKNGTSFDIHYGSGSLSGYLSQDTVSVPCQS
Sequence of Cathepsin D (P07339 169-412 limits assumed): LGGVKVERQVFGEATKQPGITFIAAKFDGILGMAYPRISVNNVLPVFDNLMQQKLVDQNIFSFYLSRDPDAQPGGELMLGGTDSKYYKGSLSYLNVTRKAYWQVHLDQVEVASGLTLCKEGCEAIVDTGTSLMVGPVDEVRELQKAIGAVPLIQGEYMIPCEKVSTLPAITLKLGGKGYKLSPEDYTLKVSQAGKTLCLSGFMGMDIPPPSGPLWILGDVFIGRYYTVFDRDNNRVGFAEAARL

Renin = biological target: T2, Renin (Homo sapiens, UniProt P00797); assay: Inhibition of renin
T2 sequence (P00797 whole entry): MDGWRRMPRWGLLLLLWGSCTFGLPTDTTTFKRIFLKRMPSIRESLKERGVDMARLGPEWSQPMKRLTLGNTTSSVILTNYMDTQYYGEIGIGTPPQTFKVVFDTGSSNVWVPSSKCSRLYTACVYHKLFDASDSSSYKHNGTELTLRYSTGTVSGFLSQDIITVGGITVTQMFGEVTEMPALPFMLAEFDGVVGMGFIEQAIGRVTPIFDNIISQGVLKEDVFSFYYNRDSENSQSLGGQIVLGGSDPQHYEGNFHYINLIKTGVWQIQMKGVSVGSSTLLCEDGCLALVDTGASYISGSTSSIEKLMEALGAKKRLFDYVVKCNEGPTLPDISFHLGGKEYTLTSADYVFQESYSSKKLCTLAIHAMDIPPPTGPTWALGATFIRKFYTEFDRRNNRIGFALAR

[15] = tested on: Human immunodeficiency virus 1; assay: Antiviral activity against wild-type HIV1 pNL4-3 infected in human MT4 cells after 5 days by MTT assay in presence of 50% human serum; format: functional, organism-based; conditions: Human immunodeficiency virus 1, MT4, 120 h
[16] = Solubility at pH 7.4; format: physicochemical; conditions: buffer
Outline: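 Solubility measured in µg/mL at pH 7.4 and 25 °C.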

Cytochrome P450 2D6 = Cytochrome P450 2D6 (Homo sapiens, UniProt P10635); assay: Inhibition of CYP2D6 assessed as dextromethorphan O-demethylation; format: ADME; outline: as §2
Sequence of Cytochrome P450 2D6 (P10635 whole entry): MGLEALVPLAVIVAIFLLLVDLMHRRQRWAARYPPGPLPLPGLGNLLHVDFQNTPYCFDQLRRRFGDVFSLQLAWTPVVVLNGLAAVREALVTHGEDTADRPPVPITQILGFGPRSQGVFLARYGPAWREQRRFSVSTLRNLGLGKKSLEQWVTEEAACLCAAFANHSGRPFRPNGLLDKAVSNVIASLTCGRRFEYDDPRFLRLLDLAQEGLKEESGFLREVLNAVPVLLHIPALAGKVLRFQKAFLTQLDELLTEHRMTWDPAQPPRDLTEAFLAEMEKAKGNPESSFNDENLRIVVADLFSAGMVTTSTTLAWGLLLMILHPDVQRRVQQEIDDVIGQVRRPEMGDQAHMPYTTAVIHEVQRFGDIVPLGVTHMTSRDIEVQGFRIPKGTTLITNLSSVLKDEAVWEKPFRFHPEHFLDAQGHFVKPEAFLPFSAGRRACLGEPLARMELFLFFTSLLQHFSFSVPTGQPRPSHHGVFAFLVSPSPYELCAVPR

[17] = tested on: Human immunodeficiency virus 1; assay: Antiviral activity against HIV1 bearing protease gene with A17 mutation infected in human MT4 cells after 5 days by MTT assay; format: functional, organism-based; conditions: Human immunodeficiency virus 1, MT4, 120 h
Outline: (§4)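 HIV-1 A17 mutant clone carrying protease mutations L10F, V32I, M46I, I47V, Q58E and I84V, generated by in vitro serial passage under LPV/RTV. EC50 was determined in MT-4 cells. Wild-type reference strain was HIV-1 pNL4-3.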

[18] = Half life in Sprague-Dawley rat at 5 mg/kg, iv; format: ADME, organism-based; design: dose 5 mg/kg, route intravenous; conditions: in vivo; outline: as §3
[19] = AUC in dog at 5 mg/kg, po; format: ADME, organism-based, Canis lupus familiaris; design: dose 5 mg/kg, route oral; conditions: plasma; outline: as §1
[20] = Oral bioavailability in Sprague-Dawley rat at 5 mg/kg; format: ADME, organism-based; conditions: in vivo; outline: as §3
[21] = Inhibition of human pepsin
Cytochrome P450 2C19 = Cytochrome P450 2C19 (Homo sapiens, UniProt P33261); assay: Inhibition of CYP2C19 assessed as S-mephenytion hydroxylation; format: ADME; outline: as §2
Sequence of Cytochrome P450 2C19 (P33261 whole entry): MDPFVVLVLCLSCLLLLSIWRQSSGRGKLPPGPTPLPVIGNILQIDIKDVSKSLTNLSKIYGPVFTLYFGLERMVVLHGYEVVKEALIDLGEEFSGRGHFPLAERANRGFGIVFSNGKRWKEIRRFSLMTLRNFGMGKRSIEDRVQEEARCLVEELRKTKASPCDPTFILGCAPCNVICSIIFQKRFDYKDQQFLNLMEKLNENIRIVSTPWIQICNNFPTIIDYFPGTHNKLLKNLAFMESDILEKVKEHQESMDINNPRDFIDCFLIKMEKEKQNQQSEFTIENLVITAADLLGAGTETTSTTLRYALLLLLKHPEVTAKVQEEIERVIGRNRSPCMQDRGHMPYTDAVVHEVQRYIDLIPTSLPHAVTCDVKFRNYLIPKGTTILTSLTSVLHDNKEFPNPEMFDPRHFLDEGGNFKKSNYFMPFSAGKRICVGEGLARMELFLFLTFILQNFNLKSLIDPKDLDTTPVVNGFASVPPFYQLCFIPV

Serum [22] = assay: Drug level in Gunn rat serum at 125 mg/kg coadministered with ritonavir measured on day 1; format: ADME, organism-based; design: dose 125 mg/kg; conditions: in vivo
Outline: (§5)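 Gunn rats (n = 8-10 per arm) dosed orally with compound in 5% ethanol/95% propylene glycol with p-toluenesulfonic acid, together with 50 mg/kg RTV. Plasma was sampled 4 h after the first and second doses. Drug was measured by HPLC and bilirubin […]. Change in bilirubin (mg/dL) reported as mean with SD.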

Rattus norvegicus [23] = assay: Toxicity in Gunn rat assessed as unconjugated-bilirubin level at 125 mg/kg coadministered with ritonavir measured on day 1; format: organism-based; design: dose 125 mg/kg; conditions: in vivo; outline: as §5
Rattus norvegicus [24] = assay: Toxicity in po dosed Gunn rat assessed as hyperbilirubinemia; format: organism-based; conditions: in vivo; outline: as §5
Serum [25] = assay: Drug level in Gunn rat serum at 100 mg/kg coadministered with ritonavir measured on day 1; format: ADME, organism-based; design: dose 100 mg/kg; conditions: in vivo; outline: as §5
Rattus norvegicus [26] = assay: Toxicity in Gunn rat assessed as unconjugated-bilirubin level at 100 mg/kg coadministered with ritonavir measured on day 2; format: organism-based; design: dose 100 mg/kg; conditions: in vivo; outline: as §5
Serum [27] = assay: Drug level in Gunn rat serum at 100 mg/kg coadministered with ritonavir measured on day 2; format: ADME, organism-based; design: dose 100 mg/kg; conditions: in vivo; outline: as §5
[28] = tested on: Human immunodeficiency virus 1; assay: Fold resistance, ratio of EC50 for HIV1 bearing protease gene with A17 mutation to EC50 for wild-type HIV1 pNL4-3; format: functional; outline: as §4
Rattus norvegicus [29] = assay: Toxicity in Gunn rat assessed as unconjugated-bilirubin level at 100 mg/kg coadministered with ritonavir measured on day 1; format: organism-based; design: dose 100 mg/kg; conditions: in vivo; outline: as §5

Compound: COC(=O)N[C@H](C(=O)N[C@H](Cc1ccc(-c2ccccn2)cc1)C[C@H](O)[C@H](Cc1ccccc1)NC(=O)[C@@H](N1CCN(Cc2cccc(C(C)(C)O)n2)C1=O)C(C)(C)C)C(C)(C)C
- Cmax [1]: 40 ng/mL
- concentration at 12 h [2]: 58 ng/mL
- AUC [3]: 6720 ng·h/mL
- IC50 (Cytochrome P450 2C9): > 5 µM
- EC50 [4]: 0.045 µM
- EC50 [5]: 0.025 µM
- AUC [6]: 12900 ng·h/mL
- AUC [7]: 10600 ng·h/mL
- concentration at 12 h [8]: 13 ng/mL
- IC50 (Cytochrome P450 1A2): > 5 µM
- EC50 [9]: 0.003 µM
- Ki (Cytochrome P450 3A4): 0.066 µM
- clearance [10]: 22.5 mL/min/kg
- Cmax [11]: 2560 ng/mL
- AUC [12]: 180 ng·h/mL
- fraction unbound [13]: 0.018
- Cmax [14]: 2220 ng/mL
- Ki (Cathepsin D): 0.54 µM
- Ki (Renin): > 20 µM
- EC50 [15]: 0.019 µM
- solubility [16]: 11.3 µg/mL (≈ 13.1 µM)
- IC50 (Cytochrome P450 2D6): > 5 µM
- EC50 [17]: 0.01 µM
- half-life [18]: 30 min
- AUC [19]: 20 ng·h/mL
- bioavailability [20]: 4.9%
- Ki [21]: 200 µM
- IC50 (Cytochrome P450 2C19): > 5 µM
- Drug uptake (Serum [22]): 9.37 µg/mL
- Activity (Rattus norvegicus [23]): 0.125 mg/dL

Compound: COC(=O)N[C@H](C(=O)NN(Cc1ccc(-c2ccccn2)cc1)C[C@H](O)[C@H](Cc1ccccc1)NC(=O)[C@@H](N1CCN(Cc2cccc(C)n2)C1=O)C(C)(C)C)C(C)(C)C
- Activity (Rattus norvegicus [24]): Toxic
- Drug uptake (Serum [25]): 8.87 µg/mL
- EC50 [9]: 0.002 µM
- Activity (Rattus norvegicus [26]): 0.685 mg/dL
- Drug uptake (Serum [27]): 8.88 µg/mL
- EC50 [15]: 0.03 µM
- Ratio EC50 [28]: 9
- Activity (Rattus norvegicus [29]): 0.536 mg/dL
- EC50 [17]: 0.017 µM
